Data taken from ChEMBL document CHEMBL1138596, “Synthesis and biological evaluation of novel 4-(hetero) aryl-2-piperazino quinazolines as anti-leishmanial and anti-proliferative agents” (Bioorg Med Chem Lett, 2009).
Values after ≈ are worked out from the molar mass of the structure shown.

Experiments:
Leishmania donovani [1] = experiment: Antileishmanial activity against Leishmania donovani MHOM/IN/Dd8 promastigotes assessed as luciferase activity after 72 hrs; format: functional, organism-based; conditions: MHOM/IN/Dd8, 72 h
Summary of the method: (§1)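 L. donovani parasites transfected with firefly luciferase gene, maintained in medium 199 with 10% fetal calf serum, penicillin (50 U/ml) and streptomycin under G418 pressure; compounds tested at various concentrations against transgenic promastigotes and intracellular amastigotes; IC50 calculated by Probit analysis.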

Leishmania donovani [2] = experiment: Antileishmanial activity against Leishmania donovani MHOM/IN/Dd8 amastigotes infected in mouse J774A1 cells assessed as luciferase activity after 48 hrs; format: functional, organism-based; conditions: for Activity: J774.A1; for IC50: MHOM/IN/Dd8, J774.A1, 48 h; summary of the method: as §1
DU-145 = experiment: Antiproliferative activity against human DU145 cells by MTT assay; format: functional, cell-based
Summary of the method: (§2)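 Twofold serial dilutions of compound up to a highest concentration of 50 µg/mL; viability read by MTT assay; panel of DU145 prostate, MCF-7 breast, KB oral epidermal, C33A cervical carcinoma lines and non-cancerous VERO cells.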

MCF7 = experiment: Antiproliferative activity against human MCF7 cells by MTT assay; format: functional, cell-based; summary of the method: as §2
C-33-A = experiment: Antiproliferative activity against human C33A cells by MTT assay; format: functional, cell-based; summary of the method: as §2
KB = experiment: Antiproliferative activity against human KB cells by MTT assay; format: functional, cell-based; summary of the method: as §2
Vero = experiment: Antiproliferative activity against african green monkey Vero cells by MTT assay; format: cell-based; conditions: Chlorocebus sabaeus; summary of the method: as §2
[3] = Cytotoxicity against mouse J774A1 cells; format: cell-based, J774.A1
Summary of the method: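 Mouse macrophage line J-774-A-1; cytotoxicity read by MTT assay.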

[4] = (§3) Selectivity index, ratio of CC50 for mouse J774A1 cells to IC50 for Leishmania donovani MHOM/IN/Dd8 amastigotes; format: functional, J774.A1
J774.A1 = experiment: as §3; format: functional

IC50 (Leishmania donovani [1]) [µg/mL] | IC50 (DU-145) [µg/mL] | IC50 (MCF7) [µg/mL] | IC50 (KB) [µg/mL] | IC50 (Leishmania donovani [2]) [µg/mL] | Compound | Activity (Leishmania donovani [2]) | IC50 (C-33-A) [µg/mL] | IC50 (Vero) [µg/mL] | CC50 [3] [µg/mL] | Ratio CC50/IC50 [4] | Ratio CC50/IC50 (J774.A1)
0.56 (≈ 1.7 µM) | 12.5 (≈ 37.9 µM) | 14.1 (≈ 42.8 µM) | 4 (≈ 12.1 µM) | – | c1ccc2c(-c3c[nH]c4ccccc34)nc(N3CCNCC3)nc2c1 | Toxic | 8.2 (≈ 24.9 µM) | 8.9 (≈ 27 µM) | 3.11 (≈ 9.44 µM) | – | –
0.28 (≈ 0.815 µM) | > 50 | > 50 | > 50 | 12.5 (≈ 36.4 µM) | Cn1cc(-c2nc(N3CCNCC3)nc3ccccc23)c2ccccc21 | – | > 50 | > 50 | 16 (≈ 46.6 µM) | 1.28 | –
0.62 (≈ 1.73 µM) | > 50 | > 50 | > 50 | – | CN1CCN(c2nc(-c3cn(C)c4ccccc34)c3ccccc3n2)CC1 | Toxic | > 50 | > 50 | 1.03 (≈ 2.88 µM) | – | –
0.68 (≈ 1.98 µM) | 20.8 (≈ 60.6 µM) | 6 (≈ 17.5 µM) | 4.9 (≈ 14.3 µM) | 4.17 (≈ 12.1 µM) | CN1CCN(c2nc(-c3c[nH]c4ccccc34)c3ccccc3n2)CC1 | – | 11.5 (≈ 33.5 µM) | 22.3 (≈ 64.9 µM) | 7.27 (≈ 21.2 µM) | 1.74 | –
0.624 (≈ 1.78 µM) | > 50 | > 50 | > 50 | 5.11 (≈ 14.6 µM) | COc1ccc(-c2nc(N3CCNCC3)nc3ccccc23)c(OC)c1 | – | > 50 | > 50 | 3.98 (≈ 11.4 µM) | 0.78 | –

The remaining lines, values behind:

Compound | IC50 (Leishmania donovani [1]) [µg/mL] | IC50 (DU-145) [µg/mL] | IC50 (MCF7) [µg/mL] | IC50 (KB) [µg/mL] | IC50 (Leishmania donovani [2]) [µg/mL] | Activity (Leishmania donovani [2]) | IC50 (C-33-A) [µg/mL] | IC50 (Vero) [µg/mL] | CC50 [3] [µg/mL] | Ratio CC50/IC50 [4] | Ratio CC50/IC50 (J774.A1)
COc1cc(OC)c(-c2nc(N3CCNCC3)nc3ccccc23)c(OC)c1 | 0.25 (≈ 0.657 µM) | > 50 | > 50 | > 50 | – | Toxic | > 50 | > 50 | – | – | –
COc1cc(OC)c(-c2nc(N3CCN(C)CC3)nc3ccccc23)c(OC)c1 | 6.2 (≈ 15.7 µM) | > 50 | > 50 | > 50 | 12.4 (≈ 31.6 µM) | – | > 50 | > 50 | > 100 | >8.03 | –
c1ccc2c(-c3c[nH]c4ccccc34)nc(N3CCCCC3)nc2c1 | > 10 | > 50 | > 50 | > 50 | – | – | > 50 | > 50 | – | – | –
c1ccc2c(-c3c[nH]c4ccccc34)nc(N3CCOCC3)nc2c1 | 1.8 (≈ 5.45 µM) | > 50 | > 50 | > 50 | 25.1 (≈ 76.1 µM) | – | > 50 | > 50 | 50.1 (≈ 152 µM) | 1.99 | –
N=C(N)c1ccc(OCCCCCOc2ccc(C(=N)N)cc2)cc1 [PENTAMIDINE] | – | – | – | – | – | – | – | – | – | 2.07 | –
COc1ccc(-c2nc(N3CCN(C)CC3)nc3ccccc23)c(OC)c1 | 3.79 (≈ 10.4 µM) | > 50 | > 50 | > 50 | 4.28 (≈ 11.7 µM) | – | > 50 | > 50 | 18 (≈ 49.4 µM) | 4.21 | –
Sodium stilbogluconate | – | – | – | – | – | – | – | – | – | – | 6.38
Fc1ccc(N2CCN(c3nc(-c4c[nH]c5ccccc45)c4ccccc4n3)CC2)cc1 | 1.72 (≈ 4.06 µM) | > 50 | > 50 | > 50 | 12.3 (≈ 29.1 µM) | – | > 50 | > 50 | 23.4 (≈ 55.3 µM) | 1.9 | –
